The subject of one test is Cryptococcus neoformans. Briefly: Antifungal activity against Cryptococcus neoformans H99 after 48 hrs by resazurin-staining based serial dilution method. It is filed as functional. The conditions noted are these: var grubii H99 . The method, boiled down: (§1)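 Serial dilution per NCCLS guidance in 96-well plates with YM test medium (1% maltose extract, 0.2% yeast extract, 0.4% agar). Compounds in DMSO, diluted in growth medium; amphotericin B positive control. Incubated at 25 °C; C. albicans ATCC 10231 read at 24 h, C. neoformans H99 at 48 h. Visual end point, OD and PrestoBlue resazurin viability; MIC = lowest concentration giving 100% inhibition versus untreated control.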
On the technique in general: Resazurin is reduced to fluorescent resorufin, in cell work by metabolically active cells.

The subject of a further test is Candida albicans. Briefly: Antifungal activity against Candida albicans ATCC 10231 measured after 24 hrs by resazurin-staining based serial dilution method. It is filed as functional. Particulars: ATCC 10231, 24 h. The method in brief:
as §1

The nature of test [1]: Antiproliferative activity against human DU145 cells. It is filed as functional, cell-based. The conditions noted are these: DU-145.

Data on 5 compounds can be found in ChEMBL document CHEMBL3868588, “Emestrins: Anti-Cryptococcus Epipolythiodioxopiperazines from Podospora australis” (J Nat Prod, 2016).

In brackets after ≈: the same amount, converted by molar mass.

The term MIC denotes the smallest concentration in the dilution series that meets the test's criterion for growth inhibition. Read a high MIC as weaker potency. Regarding `COc1ccc2cc1Oc1cc(ccc1OC)C(=O)O[C@H]1C=COC=C3[C@@H](O)[C@]45SS[C@](C2)(C(=O)N4[C@@H]31)N(C)C5=O`, the MIC was 1.6 µg/mL (≈ 2.68 µM) with Cryptococcus neoformans and above 25.6 µg/mL against Candida albicans.
In the same order, the values of `COc1ccc2cc1Oc1cc(ccc1OC)[C@H](O)[C@]13SSSS[C@@]4(C(=O)N1C)[C@H](O)C1=COC=C[C@H](OC2=O)[C@H]1N4C3=O` are 25.6 µg/mL (≈ 37.8 µM) and above 25.6 µg/mL.
For `COc1ccc2cc1Oc1cc(ccc1OC)[C@H](O)[C@]13SSS[C@@]4(C(=O)N1C)[C@H](O)C1=COC=C[C@H](OC2=O)[C@H]1N4C3=O` the same measures were 6.4 µg/mL (≈ 9.93 µM) and above 25.6 µg/mL.
For orientation: IC50 means the concentration that inhibits the measured activity by half. For the compound `COc1ccc2cc1Oc1cc(ccc1OC)[C@H](O)[C@]13SS[C@@]4(C(=O)N1C)[C@H](O)C1=COC=C[C@H](OC2=O)[C@H]1N4C3=O`, the MIC with Cryptococcus neoformans is 0.8 µg/mL (≈ 1.31 µM); in the test on Candida albicans it was 6.4 µg/mL (≈ 10.4 µM). Moreover, inhibition in test [1] was half-maximal at 9.3 nM (IC50).
Consider `C[C@@H]1[C@H](O)[C@@H](C)/C=C/C=C/C=C/C=C/C=C/C=C/C=C/[C@H](O[C@@H]2O[C@H](C)[C@@H](O)[C@H](N)[C@@H]2O)C[C@@H]2O[C@](O)(C[C@@H](O)C[C@@H](O)[C@H](O)CC[C@@H](O)C[C@@H](O)CC(=O)O[C@H]1C)C[C@H](O)[C@H]2C(=O)O` [AMPHOTERICIN B], for which the MIC against Cryptococcus neoformans is 0.8 µg/mL (≈ 0.866 µM); against Candida albicans, 1.6 µg/mL (≈ 1.73 µM).
